According to ChEMBL document CHEMBL4689842, “EUbOPEN Chemogenomics Library wave 1” (2021):

Test system: Fibroblast
Assay: Multiplex assay against human fibroblast
Format: toxicity, cell-based
How it was run: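 Compound was added to live cells that had been stained at seeding with Hoechst33342, BioTracker Green Microtubule Cytoskeleton Dye, MitoTracker Red and Annexin V Alexa Fluor 680, and imaging followed on a CQ1 microscope at 37°C and 5% CO2. CellPathfinder machine-learning gating divided cells into Hoechst high-intensity objects or normal cells, normal cells into healthy, pyknosed or fragmented nuclei, and pyknosed cells into mitotic or apoptotic. Tubulin, mitochondrial-mass and membrane-permeability phenotypes are per cents of healthy-nucleus cells.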

[1] = 12 h, 1 µM, compound concentration 1 uM, replicate 1
[2] = 12 h, 1 µM, compound concentration 1 uM, replicate 2
[3] = 12 h, 10 µM, compound concentration 10 uM, replicate 1
[4] = 12 h, 10 µM, compound concentration 10 uM, replicate 2
[5] = 24 h, 1 µM, compound concentration 1 uM, replicate 1
[6] = 24 h, 1 µM, compound concentration 1 uM, replicate 2
[7] = 24 h, 10 µM, compound concentration 10 uM, replicate 1
[8] = 24 h, 10 µM, compound concentration 10 uM, replicate 2
[9] = 48 h, 1 µM, compound concentration 1 uM, replicate 1
[10] = 48 h, 1 µM, compound concentration 1 uM, replicate 2
[11] = 48 h, 10 µM, compound concentration 10 uM, replicate 1
[12] = 48 h, 10 µM, compound concentration 10 uM, replicate 2

Structure (SMILES): N#CCNC(=O)c1ccc(-c2ccnc(Nc3ccc(N4CCOCC4)cc3)n2)cc1 [MOMELOTINIB]
- Population Apoptotic (%) [1]: 64%
- Population Fragmented Nuclei (%) [1]: 26%
- Population Healthy Nuclei (%) [1]: 40%
- Population Hoechst High Intensity Objects (%) [1]: 11%
- Population Membrane Permeable-Phenotype (%) [1]: 30%
- Population Mitochondria Different-Phenotype (%) [1]: 4%
- Population Mitotic Cells (%) [1]: 35%
- Population Normal (%) [1]: 88%
- Population Pyknosed Nuclei (%) [1]: 33%
- Population Tubulin-Different-Phenotype (%) [1]: 21%
- Total Cell Count [1]: 117
- Population Apoptotic (%) [2]: 60%
- Population Fragmented Nuclei (%) [2]: 1%
- Population Healthy Nuclei (%) [2]: 88%
- Population Hoechst High Intensity Objects (%) [2]: 8%
- Population Membrane Permeable-Phenotype (%) [2]: 2%
- Population Mitochondria Different-Phenotype (%) [2]: 13%
- Population Mitotic Cells (%) [2]: 40%
- Population Normal (%) [2]: 91%
- Population Pyknosed Nuclei (%) [2]: 9%
- Population Tubulin-Different-Phenotype (%) [2]: 11%
- Total Cell Count [2]: 3119
- Population Apoptotic (%) [3]: 63%
- Population Fragmented Nuclei (%) [3]: 40%
- Population Healthy Nuclei (%) [3]: 28%
- Population Hoechst High Intensity Objects (%) [3]: 13%
- Population Membrane Permeable-Phenotype (%) [3]: 16%
- Population Mitochondria Different-Phenotype (%) [3]: 10%
- Population Mitotic Cells (%) [3]: 36%
- Population Normal (%) [3]: 86%
- Population Pyknosed Nuclei (%) [3]: 31%
- Population Tubulin-Different-Phenotype (%) [3]: 45%
- Total Cell Count [3]: 153
- Population Apoptotic (%) [4]: 13%
- Population Fragmented Nuclei (%) [4]: 27%
- Population Healthy Nuclei (%) [4]: 47%
- Population Hoechst High Intensity Objects (%) [4]: 10%
- Population Membrane Permeable-Phenotype (%) [4]: 0%
- Population Mitochondria Different-Phenotype (%) [4]: 6%
- Population Mitotic Cells (%) [4]: 86%
- Population Normal (%) [4]: 89%
- Population Pyknosed Nuclei (%) [4]: 24%
- Population Tubulin-Different-Phenotype (%) [4]: 6%
- Total Cell Count [4]: 56
- Population Apoptotic (%) [5]: 56%
- Population Fragmented Nuclei (%) [5]: 26%
- Population Healthy Nuclei (%) [5]: 52%
- Population Hoechst High Intensity Objects (%) [5]: 11%
- Population Membrane Permeable-Phenotype (%) [5]: 27%
- Population Mitochondria Different-Phenotype (%) [5]: 0%
- Population Mitotic Cells (%) [5]: 43%
- Population Normal (%) [5]: 88%
- Population Pyknosed Nuclei (%) [5]: 20%
- Population Tubulin-Different-Phenotype (%) [5]: 18%
- Total Cell Count [5]: 127
- Population Apoptotic (%) [6]: 66%
- Population Fragmented Nuclei (%) [6]: 7%
- Population Healthy Nuclei (%) [6]: 86%
- Population Hoechst High Intensity Objects (%) [6]: 10%
- Population Membrane Permeable-Phenotype (%) [6]: 6%
- Population Mitochondria Different-Phenotype (%) [6]: 15%
- Population Mitotic Cells (%) [6]: 33%
- Population Normal (%) [6]: 89%
- Population Pyknosed Nuclei (%) [6]: 5%
- Population Tubulin-Different-Phenotype (%) [6]: 8%
- Total Cell Count [6]: 3108
- Population Apoptotic (%) [7]: 48%
- Population Fragmented Nuclei (%) [7]: 39%
- Population Healthy Nuclei (%) [7]: 37%
- Population Hoechst High Intensity Objects (%) [7]: 14%
- Population Membrane Permeable-Phenotype (%) [7]: 29%
- Population Mitochondria Different-Phenotype (%) [7]: 12%
- Population Mitotic Cells (%) [7]: 51%
- Population Normal (%) [7]: 85%
- Population Pyknosed Nuclei (%) [7]: 23%
- Population Tubulin-Different-Phenotype (%) [7]: 46%
- Total Cell Count [7]: 147
- Population Apoptotic (%) [8]: 45%
- Population Fragmented Nuclei (%) [8]: 31%
- Population Healthy Nuclei (%) [8]: 52%
- Population Hoechst High Intensity Objects (%) [8]: 5%
- Population Membrane Permeable-Phenotype (%) [8]: 28%
- Population Mitochondria Different-Phenotype (%) [8]: 34%
- Population Mitotic Cells (%) [8]: 54%
- Population Normal (%) [8]: 94%
- Population Pyknosed Nuclei (%) [8]: 16%
- Population Tubulin-Different-Phenotype (%) [8]: 14%
- Total Cell Count [8]: 59
- Population Apoptotic (%) [9]: 44%
- Population Fragmented Nuclei (%) [9]: 34%
- Population Healthy Nuclei (%) [9]: 57%
- Population Hoechst High Intensity Objects (%) [9]: 16%
- Population Membrane Permeable-Phenotype (%) [9]: 16%
- Population Mitochondria Different-Phenotype (%) [9]: 1%
- Population Mitotic Cells (%) [9]: 55%
- Population Normal (%) [9]: 83%
- Population Pyknosed Nuclei (%) [9]: 8%
- Population Tubulin-Different-Phenotype (%) [9]: 17%
- Total Cell Count [9]: 129
- Population Apoptotic (%) [10]: 80%
- Population Fragmented Nuclei (%) [10]: 33%
- Population Healthy Nuclei (%) [10]: 61%
- Population Hoechst High Intensity Objects (%) [10]: 15%
- Population Membrane Permeable-Phenotype (%) [10]: 4%
- Population Mitotic Cells (%) [10]: 20%
- Population Normal (%) [10]: 84%
- Population Pyknosed Nuclei (%) [10]: 5%
- Population Tubulin-Different-Phenotype (%) [10]: 21%
- Total Cell Count [10]: 117
- Population Apoptotic (%) [11]: 60%
- Population Fragmented Nuclei (%) [11]: 47%
- Population Healthy Nuclei (%) [11]: 40%
- Population Hoechst High Intensity Objects (%) [11]: 14%
- Population Membrane Permeable-Phenotype (%) [11]: 25%
- Population Mitochondria Different-Phenotype (%) [11]: 9%
- Population Mitotic Cells (%) [11]: 40%
- Population Normal (%) [11]: 85%
- Population Pyknosed Nuclei (%) [11]: 11%
- Population Tubulin-Different-Phenotype (%) [11]: 37%
- Total Cell Count [11]: 155
- Population Apoptotic (%) [12]: 50%
- Population Fragmented Nuclei (%) [12]: 52%
- Population Hoechst High Intensity Objects (%) [12]: 8%
- Population Membrane Permeable-Phenotype (%) [12]: 11%
- Population Mitochondria Different-Phenotype (%) [12]: 1%
- Population Mitotic Cells (%) [12]: 50%
- Population Normal (%) [12]: 91%
- Population Pyknosed Nuclei (%) [12]: 6%
- Population Tubulin-Different-Phenotype (%) [12]: 58%
- Total Cell Count [12]: 162
